The source made the active and inactive calls.

Data on 1 compound can be found in ChEMBL document CHEMBL1153728, “Quercetin reduces inflammatory pain: inhibition of oxidative stress and cytokine production” (2009).

The subject of assay [1] is Mus musculus. As to the kind of experiment: Antinociceptive activity in Swiss mouse assessed as inhibition of carrageenan-induced mechanical hypernociception at 100 mg/kg, ip dosed 30 mins before carrageenan challenge measured after 1 to 5 hrs by electronic pressure-meter test. It is filed as functional, organism-based. Also noted: dose 100 mg/kg. A digest of the protocol: (§1)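 Male Swiss mice given 100 mg/kg ip at 12, 6, 3 h or 30 min before intraplantar carrageenin (100 µg/paw). Mechanical withdrawal threshold by electronic pressure-meter (mean of three readings) at 1, 3 and 5 h after stimulus, expressed as change from baseline.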

In assay [2] the test system is Mus musculus. As to the kind of experiment: Antinociceptive activity in ip dosed Swiss mouse assessed as inhibition of acetic acid-induced writhing response administered 30 mins before acetic acid challenge measured for 20 mins. The assay is classed as functional, organism-based. An outline of the steps:
(§2)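 Male Swiss mice pretreated ip (3-100 mg/kg) 30 min before ip acetic acid 0.6% v/v (10 mL/kg) or phenyl-p-benzoquinone 1890 µg/kg in 2% DMSO/saline. Cumulative writhing score counted over 20 min; n = 7.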
Background: An intraperitoneal irritant provokes the stretching counted in writhing tests.

Assay [3] has as its system Mus musculus. As to the kind of experiment: Antinociceptive activity in Swiss mouse assessed as inhibition of carrageenan-induced mechanical hypernociception at 3 to 100 mg/kg, ip administered 30 mins before carrageenan challenge measured after 3 hrs by electronic pressure-meter test. It is filed as functional. To be noted: dose mg/kg 3-100; route intraperitoneal. An outline of the steps: (§3)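 Male Swiss mice dosed ip (3-100 mg/kg) or po (30-300 mg/kg) in 20% Tween 80/saline 30 min before intraplantar carrageenin (100 µg/paw). Pressure-meter withdrawal threshold (average of three readings) before and 3 h after; Δ threshold in g; n = 5; one-way ANOVA with Tukey test.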

The subject of assay [4] is Mus musculus. As to the kind of experiment: Analgesic activity in Swiss mouse assessed as reaction time taken to jump or lick paw at 100 mg/kg, ip after 30 mins of administration by hot plate test. Also noted: dose 100 mg/kg. The assay is classed as functional, organism-based. An outline of the steps:
(§4)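 Male Swiss mice (25-30 g) placed in glass cylinder on hot plate at 55 °C. Two control latencies taken at least 10 min apart; latency rechecked 30 and 60 min after ip dosing. Endpoint is jumping or paw licking, 30 s cutoff.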
For orientation: Thermal pain tests record how soon the animal reacts.

In assay [5] the test system is Mus musculus. As to the kind of experiment: Analgesic activity in Swiss mouse assessed as reaction time taken to jump or lick paw at 100 mg/kg, ip after 60 mins of administration by hot plate test. It is filed as functional, organism-based. The arrangement: dose 100 mg/kg. An outline of the steps: as §4
Assay [6] concerns Mus musculus. As to the kind of experiment: Antinociceptive activity in Swiss mouse assessed as inhibition of carrageenan-induced mechanical hypernociception at 100 mg/kg, ip dosed 3 hrs before carrageenan challenge measured after 3 hrs by electronic pressure-meter test. The assay is classed as functional, organism-based. Also noted: dose 100 mg/kg. A digest of the protocol:
as §1

The subject of assay [7] is Mus musculus. As to the kind of experiment: Antinociceptive activity in Swiss mouse assessed as inhibition of TNF-alpha-induced mechanical hypernociception at 100 mg/kg, ip dosed 30 mins before TNFalpha challenge measured after 3 hrs by electronic pressure-meter test. The assay is classed as functional. To be noted: route intraperitoneal.
Assay [8] relates to Mus musculus. As to the kind of experiment: Antinociceptive activity in Swiss mouse assessed as inhibition of PGE2-induced mechanical hypernociception at 100 mg/kg, ip dosed 30 mins before PGE2 challenge measured after 3 hrs by electronic pressure-meter test. The assay is classed as functional, organism-based. The arrangement: dose 100 mg/kg.
In assay [9] the test system is Mus musculus. As to the kind of experiment: Antinociceptive activity against formalin-induced pain in Swiss mouse assessed as inhibition of hind paw flinching response during second phase of response at 100 mg/kg, ip dosed 30 mins before formalin challenge measured for 0 to 30 mins. It is filed as functional, organism-based. Also noted: dose 100 mg/kg. An outline of the steps:
(§5)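 Male Swiss mice dosed ip (100 mg/kg, vehicle 20% Tween 80 in saline) 30 min before intraplantar formalin 0.1% (25 µL). Paw flinches and licking time counted 0-30 min in 5-min intervals, separating first and second phases; n = 6.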

In assay [10] the test system is Mus musculus. As to the kind of experiment: Analgesic activity in Swiss mouse assessed as reaction time taken to jump or lick paw at 8 mg/kg, ip after 60 mins of administration by hot plate test. The arrangement: dose 8 mg/kg. It is filed as functional, organism-based. A digest of the protocol:
as §4

Assay [11] relates to Mus musculus. As to the kind of experiment: Antioxidant activity in ip dosed Swiss mouse assessed as inhibition of carrageenan-induced reduction in GSH level dosed 30 mins before carrageenan challenge measured after 3 hrs by fluorescence spectrophotometry. It is filed as functional, organism-based. An outline of the steps:
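Swiss mice dosed ip 10-100 mg/kg 30 min before intraplantar carrageenin (100 µg/paw) or saline. Plantar skin from five mice pooled 3 h later, homogenized in 100 mM NaH2PO4 pH 8.0/5 mM EGTA, TCA-precipitated. Supernatant reacted with OPT 15 min, fluorescence ex 350/em 420 nm against 0-40 µM GSH standard, in triplicate.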

The subject of assay [12] is Mus musculus. As to the kind of experiment: Inhibition of carrageenan-induced neutrophil recruitment in Swiss mouse subcutaneous plantar tissue assessed as myeloperoxidase activity at 100 mg/kg, ip dosed 30 mins before carrageenan challenge measured after 3 hrs by spectrophotometry. The arrangement: dose 100 mg/kg. The assay is classed as functional, organism-based. A digest of the protocol:
(§6)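 Mice given ip 100 mg/kg 30 min before intraplantar carrageenin (100 µg/paw), TNFα (300 pg/paw) or CXCL1 (20 ng/paw). Plantar tissue taken 3 h later into 50 mM K2HPO4 pH 6.0 with 0.5% HTAB, homogenized, centrifuged. Supernatant read with o-dianisidine/H2O2 at 450 nm, compared to neutrophil standard curve.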

The subject of assay [13] is Mus musculus. As to the kind of experiment: Analgesic activity in Swiss mouse assessed as reaction time taken to jump or lick paw at 8 mg/kg, ip after 30 mins of administration by hot plate test. The arrangement: dose 8 mg/kg. It is filed as functional, organism-based. An outline of the steps: as §4
Assay [14] relates to Mus musculus. As to the kind of experiment: Antinociceptive activity in Swiss mouse assessed as inhibition of carrageenan-induced mechanical hypernociception at 300 mg/kg, po dosed 30 mins before carrageenan challenge measured after 3 hrs by electronic pressure-meter test. The assay is classed as functional. An outline of the steps:
as §3

Assay [15] relates to Mus musculus. As to the kind of experiment: Antinociceptive activity in Swiss mouse assessed as inhibition of dopamine-induced mechanical hypernociception at 100 mg/kg, ip dosed 30 mins before dopamine challenge measured after 3 hrs by electronic pressure-meter test. It is filed as functional, organism-based. Also noted: dose 100 mg/kg.
In assay [16] the test system is Mus musculus. As to the kind of experiment: Antinociceptive activity in Swiss mouse assessed as inhibition of CXCL1-induced mechanical hypernociception at 100 mg/kg, ip dosed 30 mins before CXCL1 challenge measured after 3 hrs by electronic pressure-meter test. It is filed as functional. To be noted: route intraperitoneal.
In assay [17] the test system is Mus musculus. As to the kind of experiment: Inhibition of CXCL1-induced neutrophil recruitment in Swiss mouse subcutaneous plantar tissue assessed as myeloperoxidase activity at 100 mg/kg, ip dosed 30 mins before CXCL1 challenge measured after 3 hrs by spectrophotometry. It is filed as functional, organism-based. Also noted: dose 100 mg/kg. A digest of the protocol: as §6

Assay [18] concerns Mus musculus. As to the kind of experiment: Antiinflammatory activity in Swiss mouse assessed as inhibition of carrageenan-induced paw edema at 100 mg/kg, ip dosed 30 mins before carrageenan challenge measured after 0.5 to 3 hrs. It is filed as functional, organism-based. The arrangement: dose 100 mg/kg. An outline of the steps:
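Male Swiss mice; ip pretreatment 30 min before intraplantar carrageenin (100 µg/paw). Paw measured with calliper before and at 30, 60, 120, 180 min after stimulus; edema = VT minus Vo per mouse.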

For assay [19], the system named is Mus musculus. As to the kind of experiment: Muscle relaxant activity in Swiss mouse assessed as motor response at 100 mg/kg, ip after 3 hrs 30 mins by rotarod test. The assay is classed as functional, organism-based. Also noted: dose 100 mg/kg.
Assay [20] relates to Mus musculus. As to the kind of experiment: Inhibition of TNF-alpha-induced neutrophil recruitment in Swiss mouse subcutaneous plantar tissue assessed as myeloperoxidase activity at 100 mg/kg, ip dosed 30 mins before TNFalpha challenge measured after 3 hrs by spectrophotometry. Also noted: dose 100 mg/kg. The assay is classed as functional, organism-based. An outline of the steps: as §6

In assay [21] the test system is Mus musculus. As to the kind of experiment: Inhibition of carrageenan-induced IL1-beta production in Swiss mouse subcutaneous plantar tissue at 100 mg/kg, ip dosed 30 mins before carrageenan challenge measured after 3 hrs by ELISA. To be noted: sc. It is filed as functional. An outline of the steps: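 Mice dosed ip 100 mg/kg 30 min before intraplantar carrageenin (100 µg/paw). Paw skin removed 3 h later under terminal anesthesia, homogenized in protease-inhibitor buffer. IL-1β measured by ELISA as pg/paw, with saline-injected controls; n = 5.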

For assay [22], the system named is Mus musculus. As to the kind of experiment: Antinociceptive activity in ip dosed Swiss mouse assessed as inhibition of phenyl-p-benzoquinone-induced writhing response administered 30 mins before phenyl-p-benzoquinone challenge measured for 20 mins. The assay is classed as functional, organism-based. A digest of the protocol:
as §2

In assay [23] the test system is Mus musculus. As to the kind of experiment: Antinociceptive activity in ip dosed Swiss mouse assessed as inhibition of carrageenan-induced mechanical hypernociception administered 30 mins before carrageenan challenge measured after 3 hrs by electronic pressure-meter test. It is filed as functional, organism-based. An outline of the steps: as §3
The subject of assay [24] is Mus musculus. As to the kind of experiment: Antinociceptive activity against formalin-induced pain in Swiss mouse assessed as inhibition of paw licking response during second phase at 100 mg/kg, ip dosed 30 mins before formalin challenge measured for 0 to 30 mins. It is filed as functional, organism-based. The arrangement: dose 100 mg/kg. An outline of the steps:
as §5

A word on the inhibition in vivo: it is the share of the control response that was lost under treatment. On to `O=c1c(O)c(-c2ccc(O)c(O)c2)oc2cc(O)cc(O)c12` [QUERCETIN], for which the inhibition entry in [1], in assay [6] and in assay [18] was “Active” throughout. Besides, the inhibition entry in assay [2], in assay [11], in assay [22] and in assay [23] was “Dose-dependent effect” each time. For the same compound, the “inhibition (INH)” value in assay [3] is recorded as 59%. Further, the outcome in assay [4], in assay [5], in assay [8], in assay [12], in assay [15] and in assay [17] was inactive. The outcome in assay [19] and in assay [20] was inactive. For the same compound, the inhibition in vivo at 100 mg/kg in [7] turned out to be 51%; in assay [16], 43%; in assay [21] it was 36%. Moreover, the outcome in [9], in assay [10], in assay [13] and in [24] was Active. In addition, the inhibition in vivo at 300 mg/kg in [14] came to 55%.
